Published values of several laboratories.
Lines come from different studies, so protocols differ.
Target: SNF-related serine/threonine-protein kinase (SNRK, Homo sapiens, UniProt Q9NRH2)
Sequence (Q9NRH2 1-765, as in one of the studies): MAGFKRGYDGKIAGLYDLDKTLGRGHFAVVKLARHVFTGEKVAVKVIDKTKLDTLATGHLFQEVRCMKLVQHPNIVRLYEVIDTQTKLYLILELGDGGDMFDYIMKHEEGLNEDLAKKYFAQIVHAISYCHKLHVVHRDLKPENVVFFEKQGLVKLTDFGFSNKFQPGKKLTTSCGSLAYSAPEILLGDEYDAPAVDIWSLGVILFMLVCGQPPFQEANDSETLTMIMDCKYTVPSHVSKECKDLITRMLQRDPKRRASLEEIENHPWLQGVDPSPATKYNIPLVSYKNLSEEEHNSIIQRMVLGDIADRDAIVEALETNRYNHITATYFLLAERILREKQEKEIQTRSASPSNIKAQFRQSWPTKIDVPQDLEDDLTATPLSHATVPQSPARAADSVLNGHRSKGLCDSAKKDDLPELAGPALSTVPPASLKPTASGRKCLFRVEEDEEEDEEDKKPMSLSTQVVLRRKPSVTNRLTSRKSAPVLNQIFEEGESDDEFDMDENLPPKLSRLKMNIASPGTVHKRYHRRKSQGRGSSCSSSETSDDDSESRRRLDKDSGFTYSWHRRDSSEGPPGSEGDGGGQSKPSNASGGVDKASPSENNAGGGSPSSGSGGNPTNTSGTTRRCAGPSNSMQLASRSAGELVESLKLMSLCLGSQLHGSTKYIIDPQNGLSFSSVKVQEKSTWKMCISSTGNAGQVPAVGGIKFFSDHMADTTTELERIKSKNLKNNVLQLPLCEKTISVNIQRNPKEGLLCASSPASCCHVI

| Structure (SMILES) | assay | conditions | remaining binding |
| --- | --- | --- | --- |
| F[C@@H]1CCN(c2nccc(-c3cnn4ncccc34)n2)C1 | binding | 1 µM | 100% |
| CS(=O)(=O)N1CCCC(NC(=O)[C@H](CCC2CCCCC2)NC(=O)c2ccc(CNc3ncnc4c3nnn4-c3ccccc3)cc2)C1 (stereo partly shown) | cell-free assay, competition with immobilised ligand | 0.1 µM | 81% |
| O=C(c1ccc(Nc2nccc(-c3cc4ccccc4s3)n2)cc1)N1CCC(N2CCCC2)CC1 | binding, competition with immobilised ligand | 1 µM | 100% |
| O=C(Nc1c[nH]nc1C(=O)NC1CCNCC1)c1cc(F)cc(F)c1 | binding, competition with immobilised ligand | 1 µM | 97% |
| Cc1noc([C@H]2C[C@@H](c3ccc(C(F)(F)F)cc3)CN(C(=O)N3CCS(=O)(=O)C3)C2)n1 | cell-free assay, competition with immobilised ligand | 1 µM | 100% |
| CN(C)c1ncc(F)c(-c2cnn3ncccc23)n1 | binding | 1 µM | 100% |
| COc1ccc2c(c1)O[C@H](c1ccc(OC)c(OC)c1)C[C@@H]2NC(=O)C1(c2ccc3c(c2)OC(F)(F)O3)CC1 | cell-free assay, competition with immobilised ligand | 1 µM | 92% |
| COc1ncc2cc3ccccc3nc2c1C#N | cell-free assay, competition with immobilised ligand | 5 µM | 100% |
| O=C(Nc1cccnn1)N1CCC(=Cc2cccc(Oc3ccc(C(F)(F)F)cn3)c2)CC1 | cell-free assay, competition with immobilised ligand | 1 µM | 100% |
| CNC(=O)[C@@H]1CC[C@@H](n2c(-c3ccc4cnccc4c3)nc3ccc(C(=O)NCc4cccc(C(N)=O)c4)cc32)C1 | binding, competition with immobilised ligand | 1 µM | 100% |
| CC(=O)N1CCC(c2ccc(C(=O)NC(=N)N)cc2C(F)(F)F)CC1 | cell-free assay, competition with immobilised ligand | 1 µM | 100% |
| COc1cnc(Nc2cccc(S(N)(=O)=O)c2)nc1N1CCN(c2ccccc2)C(=O)C1 | binding, competition with immobilised ligand | 1 µM | 85% |
| O=C(NCCCN1CCOCC1)c1ccc(Nc2ncc(Cl)c(-c3ccc(Cl)s3)n2)cc1 | binding, competition with immobilised ligand | 1 µM | 100% |
| COc1cc(-c2cn(C3CCc4c(F)cccc4N(CC(F)(F)F)C3=O)nn2)ccc1-n1cnc(C)c1 (stereo not shown) | cell-free assay, competition with immobilised ligand | 1 µM | 100% |
| N[C@@H]1CCN(c2nccc(-c3cnn4ncccc34)n2)C1 | binding | 1 µM | 100% |
| CO[C@@H](C)c1c(Nc2ccc([C@H](N(C)C(=O)C3CCS(=O)(=O)CC3)C(F)(F)F)cc2)cnc2cc(Cl)nn12 | cell-free assay, competition with immobilised ligand | 1 µM | 100% |
| COc1ccnn2ncc(-c3ccnc(N(C)C)n3)c12 | binding | 1 µM | 93% |
| Nc1ncc2c(n1)-c1c([nH]c3ccc(C#CC4CC4)cc13)CCCC2 | binding, competition with immobilised ligand | 1 µM | 88% |
| CN(CCCC(F)(F)F)c1nccc(-c2cnn3ncccc23)n1 | binding | 1 µM | 100% |
| O=C(c1ccc(Nc2ncc(Cl)c(-c3cc4ccccc4s3)n2)cc1)N1CCC(N2CCCC2)CC1 | binding, competition with immobilised ligand | 1 µM | 87% |
| C[C@@H]1CCN(c2nccc(-c3cnn4ncccc34)n2)C1 | binding | 1 µM | 92% |
| C=CC(=O)N1CCC(C(=O)NCC(=O)N2CCN(c3nc(-c4cnc(N)nc4C(F)F)nc(N4CCOCC4)n3)CC2)CC1 | binding, competition with immobilised ligand | 1 µM | 99% |
